This note sets out measurements from ChEMBL document CHEMBL5096172, “Tricyclic Triazoles as σ1 Receptor Antagonists for Treating Pain” (J Med Chem, 2021).

Data set [1] in a line: Clearance in CD-1 mouse at 10 mg/kg, po by HPLC-MS/MS analysis relative to liver blood flow. The conditions noted are these: in vivo. The class given is ADME, organism-based. An outline of the steps: (§1)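 Male Wistar rats (250−300 g, groups of 2) or male CD1 mice (25−30 g, groups of 16) dosed 10 mg/kg orally in 0.5% HPMC or 1 mg/kg iv in saline. Blood taken over time from saphenous vein or by intracardiac puncture into heparin tubes. Plasma spun at 4 °C, stored −80 °C, assayed by HPLC−MS/MS after protein precipitation. Noncompartmental analysis.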

Data set [2] can be described thus: Clearance in wistar rat at 10 mg/kg, po by HPLC-MS/MS analysis relative to liver blood flow. The class given is ADME, organism-based. As to conditions: in vivo. The gist of the method: as §1

In the case of `Cc1cc(OCCN2CCOCC2)nn1-c1ccc2ccccc2c1`, the CL in data set [1] worked out at 65%; in data set [2], 109%.
